TRPC4 potent: positive allosteric modulators of TRPC4, primary screen, cell-based, mouse TRPC4beta, HEK293 mu-opioid, Fluo-4 calcium; Short transient receptor potential channel 4 (Mus musculus), Q9QUQ5; DAMGO EC20, Fluo-4 Ca2+ flux; active compounds read high; B-score at 10 µM; 310,000 compounds, 0.42% hits;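 active = B-score of calcium response area above 5 SD of library B-scores, with initial fluorescence ratio within 5 SD of library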
TRPC4 block: inhibitors of mouse TRPC4 channel, primary screen, Fluo4 calcium, HEK293 TRPC4beta/mu-opioid cells; DAMGO-evoked Fluo4 calcium flux; active compounds read low; B-score at 10 µM; 300,000 compounds, 0.39% hits;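 active = B-score over 3 SD under the library average, no early fluorescence shift, positive overall ratio signal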
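Material: HEK293 cells with stable TRPC4beta plus mu-opioid receptor expression / Probe or stimulus: DAMGO in two steps, submaximal then maximal / Compound: single concentration per test compound / Technique: kinetic Fluo4 fluorescence imaging of calcium influx / Read-out: per-well B score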
TRPC6 inhibitor: mouse TRPC6 channel inhibitors, primary screen, cell-based, HEK293, membrane potential dye; Short transient receptor potential channel 6 (Mus musculus), Q61143; AID 2553, 2010; B-score at 10 µM; 310,000 compounds, 1.1% hits; ACh-evoked depolarization; active compounds read low;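 active = B-score under library mean minus 3 SD, initial fluorescence not abnormally high, positive integrated signal ratio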;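 also: B-score derived from integrated fluorescence ratio over the kinetic read; more negative B-score means stronger inhibition of depolarization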
Target sequence (Q61143 whole entry, looked up): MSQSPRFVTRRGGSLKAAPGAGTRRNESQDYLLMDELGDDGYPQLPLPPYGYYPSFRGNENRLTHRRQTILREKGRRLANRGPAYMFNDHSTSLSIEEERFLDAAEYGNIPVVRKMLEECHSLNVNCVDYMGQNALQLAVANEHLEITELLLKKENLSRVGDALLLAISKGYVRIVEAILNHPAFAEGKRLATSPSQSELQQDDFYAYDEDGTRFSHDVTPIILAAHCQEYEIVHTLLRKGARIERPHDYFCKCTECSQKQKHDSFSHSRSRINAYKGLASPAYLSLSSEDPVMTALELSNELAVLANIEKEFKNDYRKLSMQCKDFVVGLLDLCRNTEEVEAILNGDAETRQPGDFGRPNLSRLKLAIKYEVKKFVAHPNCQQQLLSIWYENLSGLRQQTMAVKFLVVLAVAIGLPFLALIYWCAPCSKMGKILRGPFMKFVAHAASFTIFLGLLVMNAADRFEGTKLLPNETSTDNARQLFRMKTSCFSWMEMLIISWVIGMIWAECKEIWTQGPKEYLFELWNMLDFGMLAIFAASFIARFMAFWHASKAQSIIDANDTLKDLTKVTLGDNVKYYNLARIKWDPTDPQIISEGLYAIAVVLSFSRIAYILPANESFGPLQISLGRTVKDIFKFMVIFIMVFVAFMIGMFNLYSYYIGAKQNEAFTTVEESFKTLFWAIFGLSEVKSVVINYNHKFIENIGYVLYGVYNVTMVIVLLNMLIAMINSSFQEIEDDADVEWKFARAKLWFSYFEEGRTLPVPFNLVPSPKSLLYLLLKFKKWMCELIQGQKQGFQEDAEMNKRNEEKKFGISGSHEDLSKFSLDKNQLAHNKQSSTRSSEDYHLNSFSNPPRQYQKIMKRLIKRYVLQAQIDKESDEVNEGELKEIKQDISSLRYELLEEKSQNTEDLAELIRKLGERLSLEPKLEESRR
TRPC4 agonist: activators of mouse TRPC4 channel, primary screen, Fluo4 calcium, HEK293 TRPC4beta/mu-opioid cells. Short transient receptor potential channel 4 (Mus musculus), Q9QUQ5. Fluo4 calcium fluorescence; active compounds read high. B-score at 10 µM. 310,000 compounds, 0.49% hits. AID 2237, 2010;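 active = B-score above 5 SD of library B-scores, and initial fluorescence ratio not above library mean plus 5 SD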;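 also: positive B-score marks a calcium rise read as TRPC4 activation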
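System – HEK293 cells stably co-expressing mouse TRPC4beta and mu-opioid receptor · Signal – Fluo4 calcium-sensitive dye fluorescence, kinetic, 1 Hz baseline · Benchmarks – buffer (low) and maximal DAMGO (high) · Read-out – B score of integrated fluorescence ratio per well · Incubation – dye loading 45 min room temperature, 110 s kinetic read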
TRPC6 act: mouse TRPC6 channel activators, primary screen, cell-based, HEK293, membrane potential dye; Short transient receptor potential channel 6 (Mus musculus), Q61143; AID 2550, 2010; HEK293-TRPC6 membrane potential dye fluorescence; active compounds read high; B-score at 10 µM; 310,000 compounds, 0.13% hits;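 active = B-score of the integrated fluorescence ratio above library mean plus 3 SD, and starting fluorescence ratio within library mean plus 5 SD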;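 also: higher score means more depolarization so channel activation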
Each line names hits and unclear results; the compound was inactive in the other large screens. Compounds with a hit are over-represented: about 2.3% of the library has one in this group of screens.

O=C1COC(c2ccccc2)C2CCCCN12 (stereo not given)	none
COc1cccc(OC)c1C(=O)Nc1ccnn1C	none
Cc1ccc(-c2c(C#N)c(N)n(-c3ccccc3)c(=O)c2C#N)cc1	none
O=C(CN1CCN(c2ncc(C(F)(F)F)cc2Cl)CC1)N1CCN(c2ncc(C(F)(F)F)cc2Cl)CC1	TRPC4 agonist 93
NC1=NC(c2ccc(Cl)cc2)C(C(=O)c2ccccc2)N1 (stereo not given)	none
O=C(NC(C(=O)N/N=C/c1cccnc1)c1n[nH]c(=O)c2ccccc12)c1ccccc1 (stereo not given)	TRPC4 agonist 53
O=[N+]([O-])c1ccc(N2CCN(CCO)CC2)c2ncccc12	TRPC4 potent 21, TRPC4 agonist 56
COc1cc(OC)cc(C(=O)Nc2ccc3c(c2)CCCN3C(=O)c2cccs2)c1	none
CC(C)NCC(O)COCCOc1ccc(C(C)(C)C)cc1 (stereo not given)	TRPC4 block -5
Cc1cccn2c(=O)c(/C=N/O)c(N3CCCC3)nc12	TRPC4 block -8
Cc1ccc(S(=O)(=O)N(CC(=O)N2CCOCC2)c2ccccc2F)cc1	none
Cc1cc(NC(=O)CCCn2cc([N+](=O)[O-])cn2)n(Cc2ccc(F)cc2)n1	none
COc1ccc(/C=C(/NC(=O)c2cccc([N+](=O)[O-])c2)C(=O)O)cc1	none
CNC(=O)N(O)C1N(/N=C/c2ccc(C)cc2)C(=S)SC1(C)C (stereo not given)	none
CCCC(O)(c1ccc(Cl)cc1)C(CN1CCOCC1)c1ccccc1 (stereo not given)	TRPC4 block -5
COc1ccc([N+](=O)[O-])cc1NCc1ccco1	TRPC4 block -6
CCOC(=O)C1=C(N)OC2=C(C(=O)CC(C)(C)C2)C1c1ccc(CC)s1 (stereo not given)	TRPC4 potent 16
O=C(NCCC1CCCCN1S(=O)(=O)c1ccc(F)cc1)C(=O)Nc1ccccc1 (stereo not given)	none
COc1cc(C2NC(=S)NC(C)=C2C(=O)Nc2cc(C)cc(C)c2)ccc1O (stereo not given)	TRPC4 potent 10
COc1cc(/C=C2\C(=N)N3N=C(S(C)(=O)=O)SC3=NC2=O)ccc1OC(=O)c1cccs1	TRPC4 block -7
CN(C)CCCN(C(=O)c1ccc(Br)s1)c1nc2cc3c(cc2s1)OCO3	TRPC4 block -7
O=c1c(Cl)c(NCc2ccccc2Cl)cnn1C12CC3CC(CC(C3)C1)C2	none
O=C(N/N=C\C=C\c1ccc2c(c1)OCO2)C1COc2cc3ccccc3cc2O1 (stereo not given)	TRPC4 potent 12
COc1ccc(CNCc2ccc3c(c2)OCO3)cc1Br	TRPC4 agonist 43
CCCCN(CC)CCCNC(=O)c1cc2c(-c3ccc(OC)c(OC)c3)nn(C)c2s1	TRPC4 agonist 82
O=C(O)CCC(=O)Nc1ccc(Oc2ncnc3cc(Cl)ccc23)nc1	none
COc1cccc(CN2CCNC(=O)C2CC(=O)NCCc2ccccn2)c1 (stereo not given)	TRPC4 agonist 54
O=C1CC(c2cccc([N+](=O)[O-])c2)c2ccc3ccccc3c2N1 (stereo not given)	TRPC4 potent 11
CN1CCN(c2ccc(Cl)cc2NC(=O)/C=C/c2ccc(F)cc2)CC1	TRPC4 potent 13
O=C(O)c1ccc(NC(=O)C2(c3ccccc3)CCCC2)cc1	none
Cc1cc(OCCNCCO)cc(C)c1Cl	TRPC4 potent 26, TRPC4 agonist 94
COCCNc1c2c(nc3c(-c4ccccc4)c(C)nn13)CCCC2	none
O=C1CC2(CCN(S(=O)(=O)c3ccccc3)CC2)Oc2ccccc21	TRPC4 potent 50
CCc1ccc(S(=O)(=O)/N=C2\C=C(NS(=O)(=O)c3ccccc3)C(=O)c3ccccc32)cc1	none
C1CCN(c2nc(N3CCCCC3)nc(N3CCNCC3)n2)CC1	TRPC4 potent 22
Oc1cccc(C2c3[nH]c4ccccc4c3CCN2Cc2ccoc2)c1 (stereo not given)	none
C/C(=N/NC(=O)c1cc2ccccc2cc1O)C1C(=O)c2ccccc2C1=O	none
Cc1cccn2c(=O)c(/C=C(\C#N)C(N)=O)c(N3CCN(c4ccccc4)CC3)nc12	TRPC4 potent 12

High-throughput results as filed in PubChem BioAssay.
